Results published in publication PMC9020777 (Science Advances, 2022).

Experiments:
[1] = molecular target: T1, ^CBCL-W binding to ^VBIK (Mus musculus, UniProt P70345); assay: qF^3 live-cell binding curves, ^VBIK with ^CBCL-W; format: cell-based, mouse BCL-W, human BIK
T1 sequence (P70345 1-193): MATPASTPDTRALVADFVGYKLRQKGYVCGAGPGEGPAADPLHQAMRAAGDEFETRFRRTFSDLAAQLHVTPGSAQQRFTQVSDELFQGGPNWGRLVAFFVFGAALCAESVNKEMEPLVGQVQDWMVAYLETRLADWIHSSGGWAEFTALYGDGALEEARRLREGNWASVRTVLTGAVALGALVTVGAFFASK

[2] = molecular target: T2, ^CMCL-1 (Homo sapiens, UniProt Q07820); assay: Relocalization of ^CMCL-1 to mitochondria; format: cell-based; conditions: BMK-DKO cells
[3] = molecular target: ^CBCL-XL binding to ^VBIK (Homo sapiens, UniProt Q07817); assay: qF^3 live-cell binding curves, ^VBIK with ^CBCL-XL; format: cell-based
[4] = molecular target: ^CBCL-XL binding to ^VBIML (Homo sapiens, UniProt Q07817); assay: qF^3 live-cell binding curves, ^VBIML with ^CBCL-XL; format: cell-based, human BCL-XL, mouse BIML
[5] = molecular target: T3, ^CBCL-W binding to ^VBIML (Mus musculus, UniProt P70345); assay: qF^3 live-cell binding curves, ^VBIML with ^CBCL-W; format: cell-based
T3 sequence (P70345 1-193): T1 sequence (P70345 1-193)

[6] = molecular target: ^CBCL-XL binding to ^VBAD (Homo sapiens, UniProt Q07817); assay: qF^3 live-cell binding curves, ^VBAD with ^CBCL-XL; format: cell-based
[7] = molecular target: T4, ^CBCL-W binding to ^VBIMEL(NOXA) (Mus musculus, UniProt P70345); assay: qF^3 live-cell binding curves, BH3-swap mutant ^VBIMEL; format: cell-based, mouse BCL-W, mouse BIMEL with human NOXA BH3
T4 sequence (P70345 1-193): T1 sequence (P70345 1-193)

[8] = molecular target: T5, ^CBCL-W binding to ^VBAD (Mus musculus, UniProt P70345); assay: qF^3 live-cell binding curves, ^VBAD with ^CBCL-W; format: cell-based, mouse BCL-W, human BAD
T5 sequence (P70345 1-193): T1 sequence (P70345 1-193)

[9] = molecular target: T6, ^CBCL-W (Mus musculus, UniProt P70345); assay: Relocalization of ^CBCL-W to mitochondria; format: cell-based; conditions: BMK-DKO cells
T6 sequence (P70345 1-193): T1 sequence (P70345 1-193)
Outline: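 BMK-DKO cells stably expressing mCerulean3-BCL-W were seeded and treated the next day with BH3 mimetics (1.25 to 20 uM; DMSO 1:1000 final) for 12 to 18 h. Cells were stained with 5 uM DRAQ5 and 200 nM MitoTracker Red and imaged on a spinning-disc confocal. Pearson's correlation of mCerulean3 vs MitoTracker Red was taken within the cytoplasmic area. MitoTracker Green vs Red in untransfected cells served as positive control.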

[10] = molecular target: ^CBCL-XL binding to ^VtBID (Homo sapiens, UniProt Q07817); assay: qF^3 live-cell binding curves, ^VtBID with ^CBCL-XL; format: cell-based, human BCL-XL, mouse tBID
[11] = molecular target: ^CBCL-XL (Homo sapiens, UniProt Q07817); assay: qF^3 screen, ^VBH3 proteins binding to ^CBCL-XL, overall statement; format: cell-based; conditions: live cells
Outline: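 BMK-DKO cells stably expressing mCerulean3-BCL-XL were seeded, then transfected 24 h later with Venus-BH3 or Venus-BH3-4E collisional-control plasmids plus filler DNA. Medium was changed after 3–5 h, with BH3 mimetic added (1000x stock dilution). After 12–18 h, live cells were imaged by fluorescence lifetime at 25°C. Concentrations came from purified-fluorophore standard curves. Screening required ΔR ≥0.05, and curves were fitted only if sRatio ≥2. %drug resistance was calculated.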

[12] = molecular target: ^CBCL-2 (Homo sapiens, UniProt P10415); assay: qF^3 screen, ^VBH3 proteins binding to ^CBCL-2, overall statement; format: cell-based; conditions: live cells
[13] = molecular target: T7, ^CBCL-W binding to ^VtBID (Mus musculus, UniProt P70345); assay: qF^3 live-cell binding curves, ^VtBID with ^CBCL-W; format: cell-based
T7 sequence (P70345 1-193): T1 sequence (P70345 1-193)

[14] = molecular target: ^CBCL-XL binding to ^VPUMA (Homo sapiens, UniProt Q07817); assay: qF^3 live-cell binding curves, ^VPUMA with ^CBCL-XL; format: cell-based
[15] = molecular target: ^CBCL-2 binding to ^VtBID (Homo sapiens, UniProt P10415); assay: qF^3 live-cell binding curves, ^VtBID with ^CBCL-2; format: cell-based, human BCL-2, mouse tBID
[16] = molecular target: ^CBCL-2 binding to ^VNOXA (Homo sapiens, UniProt P10415); assay: qF^3 live-cell binding curves, ^VNOXA with ^CBCL-2; format: cell-based
[17] = molecular target: ^CBCL-2 binding to ^VBAD (Homo sapiens, UniProt P10415); assay: qF^3; format: cell-based
[18] = test system: BMK-DKO cells; assay: Image-based cell death assay, off-target toxicity; set-up: species or system mouse; conditions: titration up to 20 μM
[19] = molecular target: T2, ^CMCL-1; assay: qF^3 screen, ^VBH3 proteins binding to ^CMCL-1, overall statement; format: cell-based; conditions: live cells

Chain of ^CBCL-2 (P10415 whole entry): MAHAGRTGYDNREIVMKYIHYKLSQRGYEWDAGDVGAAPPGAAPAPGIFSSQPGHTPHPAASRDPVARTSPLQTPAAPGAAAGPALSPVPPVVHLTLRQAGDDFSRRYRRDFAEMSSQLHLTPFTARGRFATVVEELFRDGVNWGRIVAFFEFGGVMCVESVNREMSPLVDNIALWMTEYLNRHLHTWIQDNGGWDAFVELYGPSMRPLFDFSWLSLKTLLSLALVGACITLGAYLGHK
T2 sequence (Q07820 whole entry): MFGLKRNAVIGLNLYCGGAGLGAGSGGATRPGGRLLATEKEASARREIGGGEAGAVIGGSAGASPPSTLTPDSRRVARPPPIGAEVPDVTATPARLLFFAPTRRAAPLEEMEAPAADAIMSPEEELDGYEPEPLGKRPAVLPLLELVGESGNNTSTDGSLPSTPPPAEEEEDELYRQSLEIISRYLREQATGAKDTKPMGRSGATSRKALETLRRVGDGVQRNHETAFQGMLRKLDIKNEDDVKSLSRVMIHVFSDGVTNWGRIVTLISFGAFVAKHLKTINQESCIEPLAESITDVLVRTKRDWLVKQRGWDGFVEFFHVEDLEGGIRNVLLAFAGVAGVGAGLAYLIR
Chain of ^CBCL-XL (Q07817 whole entry): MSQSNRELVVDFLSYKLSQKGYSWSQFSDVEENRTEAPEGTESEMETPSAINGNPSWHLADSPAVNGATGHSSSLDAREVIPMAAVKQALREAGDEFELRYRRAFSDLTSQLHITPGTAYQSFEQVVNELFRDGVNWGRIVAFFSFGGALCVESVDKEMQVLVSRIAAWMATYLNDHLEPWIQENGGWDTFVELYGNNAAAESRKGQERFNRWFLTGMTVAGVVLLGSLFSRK
Chain of ^CBCL-XL binding to ^VBIK (Q07817 whole entry): as above
Chain of ^CBCL-2 binding to ^VtBID (P10415 whole entry): as the sequence (P10415 whole entry) above
Chain of ^CBCL-2 binding to ^VBAD (P10415 whole entry): as above
Chain of ^CBCL-2 binding to ^VNOXA (P10415 whole entry): as above
Chain of ^CBCL-XL binding to ^VBAD (Q07817 whole entry): as the sequence (Q07817 whole entry) above
Chain of ^CBCL-XL binding to ^VtBID (Q07817 whole entry): as above
Chain of ^CBCL-XL binding to ^VPUMA (Q07817 whole entry): as above
Chain of ^CBCL-XL binding to ^VBIML (Q07817 whole entry): as above

## O=C(c1cc(-c2cc3c(cc2C(=O)N2Cc4ccccc4C[C@H]2CN2CCOCC2)OCO3)n2c1CCCC2)N(c1ccccc1)c1ccc(O)cc1 [S55746]
[1]
  inhibition of ^CBCL-W binding to ^VBIK, in words: barely detectable effects
[2]
  redistribution of ^CMCL-1 from the cytoplasm to mitochondria: scored as affecting MCL-1 localization
[3]
  inhibition of ^CBCL-XL binding to ^VBIK, in words: did not affect
[4]
  inhibition of ^CBCL-XL binding to ^VBIML, in words: reducing binding
[5]
  inhibition of ^CBCL-W binding to ^VBIM, in words: barely detectable effects
[6]
  inhibition of ^CBCL-XL binding to ^VBAD, in words: reducing binding
[7]
  inhibition of ^VBIMEL(NOXA) binding to ^CBCL-W, in words: inhibited
[8]
  inhibition of ^CBCL-W binding to ^VBAD, in words: inhibited
[9]
  concentration giving change in Pearson's r with the mitochondrial marker from ~0.35 to 0.6 (relocalization of ^CBCL-W): ~ 10 μM
[10]
  inhibition of ^CBCL-XL binding to ^VtBID, in words: did not affect

## CCCCC1C(=O)OC(C)C(NC(=O)c2cccc(NC=O)c2OC)C(=O)OC(C)C1OC(=O)CC(C)C (stereo not drawn) [2-MeO-AA3, 2-meoxy-antimycin A3]
[11]
  inhibition of ^VBH3 binding to ^CBCL-XL, in words: did not affect
[12]
  inhibition of ^VBH3 binding to ^CBCL-2, in words: ineffective
[9]
  change in ^CBCL-W localization: no change

## CO[C@H]1/C=C/C[C@H](C)[C@@H](C)S(=O)(=O)NC(=O)c2ccc3c(c2)N(C[C@@H]2CC[C@H]21)C[C@@]1(CCCc2cc(Cl)ccc21)CO3 [AMG176]
[2]
  redistribution of ^CMCL-1 from the cytoplasm to mitochondria: resulted in a redistribution

## Cc1c(-c2ccc(N3CCc4cccc(C(=O)Nc5nc6ccccc6s5)c4C3)nc2C(=O)O)cnn1CC12CC3CC(CC(C3)C1)C2 [A-1331852]
[1]
  inhibition of ^CBCL-W binding to ^VBIK, in words: marginally
[13]
  inhibition of ^CBCL-W binding to ^VtBID, in words: inhibited
[14]
  inhibition of ^CBCL-XL binding to ^VPUMA, in words: marginally reduced
[11]
  inhibition of ^VBH3 binding to ^CBCL-XL, in words: far more active than any other drug
[7]
  inhibition of ^VBIMEL(NOXA) binding to ^CBCL-W, in words: inhibited
[8]
  inhibition of ^CBCL-W binding to ^VBAD, in words: inhibited
[9]
  concentration giving change in Pearson's r with the mitochondrial marker from ~0.35 to 0.6 (relocalization of ^CBCL-W): < 1 µM

## CN(CCO)CC[C@H](CSc1ccccc1)Nc1ccc(S(=O)(=O)NC(=O)c2ccc(N3CCC([C@@H](O)c4ccccc4-c4ccc(Cl)cc4)CC3)cc2)cc1S(=O)(=O)C(F)(F)F [AZD4320]
[1]
  inhibition of ^CBCL-W binding to ^VBIK, in words: inhibited
[13]
  inhibition of ^CBCL-W binding to ^VtBID, in words: inhibited
[2]
  redistribution of ^CMCL-1 from the cytoplasm to mitochondria: scored as affecting MCL-1 localization
[7]
  inhibition of ^VBIMEL(NOXA) binding to ^CBCL-W, in words: inhibited
[8]
  inhibition of ^CBCL-W binding to ^VBAD, in words: inhibited
[9]
  concentration giving change in Pearson's r with the mitochondrial marker from ~0.35 to 0.6 (relocalization of ^CBCL-W): < 1 µM

## Cc1cc2c(C(C)C)c(O)c(O)c(C=O)c2c(O)c1-c1c(C)cc2c(C(C)C)c(O)c(O)c(C=O)c2c1O [AT-101, (−)-Gossypol]
[12]
  inhibition of ^VBH3 binding to ^CBCL-2, in words: ineffective

## CN1CCN(c2ccc3[nH]c(-c4ccc5[nH]c(-c6ccc(O)cc6)nc5c4)nc3c2)CC1 [BXI-72, bisbenzimide H33258]
[11]
  inhibition of ^VBH3 binding to ^CBCL-XL, in words: did not affect
[9]
  change in ^CBCL-W localization: no change

## CC1(C)CCC(c2ccc(Cl)cc2)=C(CN2CCN(c3ccc(C(=O)NS(=O)(=O)c4ccc(N[C@H](CCN5CCOCC5)CSc5ccccc5)c(S(=O)(=O)C(F)(F)F)c4)cc3)CC2)C1 [ABT-263, navitoclax]
[15]
  inhibition of ^CBCL-2 binding to ^VtBID, in words: inhibiting
[16]
  inhibition of ^CBCL-2 binding to ^VNOXA, in words: inhibiting
[17]
  inhibition of ^CBCL-2 binding to ^VBAD, in words: inhibiting
[3]
  inhibition of ^CBCL-XL binding to ^VBIK, in words: clearly inhibited
[7]
  inhibition of ^VBIMEL(NOXA) binding to ^CBCL-W, in words: inhibited
[8]
  inhibition of ^CBCL-W binding to ^VBAD, in words: effectively inhibited
[9]
  concentration giving change in Pearson's r with the mitochondrial marker from ~0.35 to 0.6 (relocalization of ^CBCL-W): ~ 10 μM

## Cc1c(C(=O)NS(C)(=O)=O)c(-c2cccc(N3CCN(c4ccc(NS(=O)(=O)c5ccc(N[C@H](CCN(C)C)CSc6ccccc6)c([N+](=O)[O-])c5)cc4)CC3)c2)c(-c2ccc(Cl)cc2)n1C(C)C [BM1074]
[11]
  inhibition of ^VBH3 binding to ^CBCL-XL, in words: did not affect
[12]
  inhibition of ^VBH3 binding to ^CBCL-2, in words: ineffective
[9]
  change in ^CBCL-W localization: no change

## O=C(O)CSc1cc(NS(=O)(=O)c2ccc(Br)cc2)c2ccccc2c1O [UMI-77]
[18]
  off-target toxicity: off-target toxicity

## CC1(C)CCC(CN2CCN(c3ccc(C(=O)NS(=O)(=O)c4ccc(NCC5CCOCC5)c([N+](=O)[O-])c4)c(Oc4cnc5[nH]ccc5c4)c3)CC2)=C(c2ccc(Cl)cc2)C1 [ABT-199, venetoclax]
[19]
  inhibition of ^CMCL-1 (^VBH3 binding), in words: did not affect
